Source: ChEMBL document CHEMBL4196122, “Design, Synthesis, and Biological Evaluation of Allosteric Effectors That Enhance CO Release from Carboxyhemoglobin” (ACS Med Chem Lett, 2018)

What was measured:
[1] = Hemolytic activity against human RBC assessed as fraction of extracellular Hb level at 1 mM after 1 hr relative to total Hb level; assay type: ADME, cell-based, Erythrocyte; settings: red blood cells (erythrocytes), read-out: Activity
How it was run: (§1)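 Human red blood cells (50 µM Hb) incubated with compound at 1 mM in 0.1 vol % DMSO. Read-out is extracellular Hb as a fraction of total Hb. "-" denotes less than 1% of total Hb released.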

[2] = target: T1, Hemoglobin HbA (Homo sapiens) (UniProt P69905+P68871); assay: Binding affinity to hemoglobin (unknown origin) assessed as increase in release of carbon monooxide from carboxyhemoglobin by measuring half life of carboxyhemoglobin at 5:1 compound/Hb tetramer ratio incubated for 1 hr measured every 15 mins for 90 mins (reference value: 80 +/- 0.3 min); assay type: protein-complex assay
T1 sequence (P68871 2-147 partner limits assumed): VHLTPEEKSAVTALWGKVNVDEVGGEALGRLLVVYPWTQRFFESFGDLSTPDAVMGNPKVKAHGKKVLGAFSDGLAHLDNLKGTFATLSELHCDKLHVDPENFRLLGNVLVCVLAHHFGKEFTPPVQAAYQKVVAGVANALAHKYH
T1 sequence (P69905 2-142 limits assumed): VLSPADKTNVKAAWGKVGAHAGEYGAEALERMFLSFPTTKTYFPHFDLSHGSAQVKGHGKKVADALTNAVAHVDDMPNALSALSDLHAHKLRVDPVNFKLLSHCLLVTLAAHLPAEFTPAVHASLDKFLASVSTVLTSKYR

[3] = Aqueous solubility of the compound in DMSO/[…] solution at 2.5 mM; assay type: physicochemical; settings: 2500 µM
How it was run: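 Compound made up at 2.5 mM in DPBS containing 1 vol% DMSO. Scored by visual inspection of the solution: "+" if no aggregates or crystals are seen, "-" if aggregates or crystals appear.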

[4] = target: T1, Hemoglobin HbA (Homo sapiens); assay: Binding affinity to hemoglobin (unknown origin) assessed as increase in release of carbon monooxide from carboxyhemoglobin by measuring half life of carboxyhemoglobin at 20:1 compound/Hb tetramer ratio incubated for 1 hr measured every 15 mins for 90 mins (reference value: 80 +/- 0.3 min); assay type: protein-complex assay
[5] = target: T1, Hemoglobin HbA (Homo sapiens); assay: Binding affinity to hemoglobin (unknown origin) assessed as partial oxygen pressure at which 50% of Hb is oxygenated (reference value: 17 +/- 0.3 mmHg); assay type: protein-complex assay
[6] = system: Erythrocyte; assay: (§2) Hemolytic activity against human RBC assessed as increase in fraction of extracellular Hb level at 1 mM after 1 hr; assay type: ADME, cell-based; settings: erythrocyte, 1 h, 1000 µM; how it was run: as §1
[7] = as §2; assay type: ADME, cell-based, Erythrocyte; settings: red blood cells (erythrocytes), read-out: Activity; how it was run: as §1

T1/2 [2]	solubility [3]	T1/2 [4]	Activity [5]	SMILES	hemolysis at 1 h, 1000 µM [1]	Activity [6]	hemolysis at 1 h, 1000 µM [7]
1.3 h	Soluble	1.18 h	–	Cc1cc(C)cc(C(=O)N[C@H](Cc2ccc(-c3c(C(=O)O)noc3C)cc2)C(=O)N[C@@H](Cc2c[nH]c3ccccc23)C(=O)O)c1	< 1%	–	–
1.23 h	Insoluble	1.08 h	–	Cc1cc(C)cc(C(=O)N(C)[C@H](Cc2ccccc2)C(=O)N[C@@H](Cc2c[nH]c3ccccc23)C(=O)O)c1	< 1%	–	–
1.2 h	Insoluble	0.95 h	–	Cc1cc(C)cc(C(=O)N[C@H](Cc2ccc(-c3c(C)noc3C)cc2)C(=O)N[C@@H](Cc2c[nH]c3ccccc23)C(=O)O)c1	< 1%	–	–
1.23 h	Soluble	1.15 h	–	Cc1cc(C)cc(C(=O)N[C@H](Cc2ccc(-c3cnn(C)c3)cc2)C(=O)N[C@@H](Cc2c[nH]c3ccccc23)C(=O)O)c1	< 1%	–	–
1.2 h	Insoluble	1.12 h	–	Cc1cc(C)cc(C(=O)N[C@H](Cc2ccc(-c3ccc(CN(C)C)o3)cc2)C(=O)N[C@@H](Cc2c[nH]c3ccccc23)C(=O)O)c1	< 1%	–	–
–	Insoluble	1.05 h	–	Cc1cc(C)cc(C(=O)N[C@H](Cc2ccccc2)C(=O)N[C@@H](Cc2c[nH]c3ccccc23)C(=O)O)c1	< 1%	–	–
1.15 h	Insoluble	–	19 mmHg	Cc1cc(C)cc(C(=O)N(C)[C@H](Cc2ccc(-c3ccccc3)cc2)C(=O)N[C@@H](Cc2c[nH]c3ccccc23)C(=O)O)c1	–	Toxic	–
1.17 h	Soluble	1.08 h	–	Cc1cc(C)cc(C(=O)N[C@H](Cc2ccc(-c3c(CO)noc3C)cc2)C(=O)N[C@@H](Cc2c[nH]c3ccccc23)C(=O)O)c1	< 1%	–	–
1.33 h	Soluble	1.28 h	–	Cc1cc(C)cc(C(=O)N[C@H](Cc2ccc(-c3cncnc3)cc2)C(=O)N[C@@H](Cc2c[nH]c3ccccc23)C(=O)O)c1	< 1%	–	–
1.15 h	Insoluble	1.07 h	–	Cc1cc(C)cc(C(=O)N[C@H](Cc2ccc(-c3ccccc3)cc2)C(=O)N[C@@H](Cc2c[nH]c3ccccc23)C(=O)O)c1	< 1%	–	–
1.18 h	Insoluble	1 h	–	Cc1cc(C)cc(C(=O)N[C@H](Cc2ccc(-c3ccco3)cc2)C(=O)N[C@@H](Cc2c[nH]c3ccccc23)C(=O)O)c1	–	–	1 to 2%
